Source: ChEMBL document CHEMBL2311299, “New 2-(aryloxy)-3-phenylpropanoic acids as peroxisome proliferator-activated receptor α/γ dual agonists able to upregulate mitochondrial carnitine shuttle system gene expression” (J Med Chem, 2013)
Active and inactive are the calls of the source. The calls are words filed in the database; no cut-off is given here.

Columns and labels:
[1] = biological target: T1, Peroxisome proliferator-activated receptor alpha (Homo sapiens, UniProt Q07869); assay: Transactivation of GAL4-fused human PPARalpha ligand binding domain expressed in HepG2 cells after 20 hrs by luciferase reporter gene assay; type: cell-based
T1 sequence (Q07869 whole entry): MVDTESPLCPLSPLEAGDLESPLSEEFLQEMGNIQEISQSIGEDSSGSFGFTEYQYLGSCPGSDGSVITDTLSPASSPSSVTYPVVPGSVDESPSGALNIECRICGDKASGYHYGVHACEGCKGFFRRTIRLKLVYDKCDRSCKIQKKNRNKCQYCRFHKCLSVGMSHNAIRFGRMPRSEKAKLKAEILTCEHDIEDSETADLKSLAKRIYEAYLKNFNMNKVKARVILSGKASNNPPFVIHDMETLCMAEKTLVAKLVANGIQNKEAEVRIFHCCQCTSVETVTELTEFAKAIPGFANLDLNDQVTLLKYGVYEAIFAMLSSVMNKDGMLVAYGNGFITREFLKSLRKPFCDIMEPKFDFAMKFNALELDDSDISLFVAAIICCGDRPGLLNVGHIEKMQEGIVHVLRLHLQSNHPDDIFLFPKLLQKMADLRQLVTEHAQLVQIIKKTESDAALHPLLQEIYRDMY
Method in brief: (§1)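 HepG2 cells transiently transfected (calcium phosphate) with Gal4–PPARα-LBD or Gal4–PPARγ-LBD (30 ng), five-Gal4-element TK-luciferase reporter (100 ng) and pCMVβgal (250 ng). 4 h post-transfection, triplicate 20 h ligand treatment up to 10 μM; luciferase read, β-galactosidase measured with ONPG.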

[2] = biological target: T2, Peroxisome proliferator-activated receptor gamma (Homo sapiens, UniProt P37231); assay: Transactivation of GAL4-fused human PPARgamma ligand binding domain expressed in HepG2 cells after 20 hrs by luciferase reporter gene assay; type: cell-based
T2 sequence (P37231 whole entry): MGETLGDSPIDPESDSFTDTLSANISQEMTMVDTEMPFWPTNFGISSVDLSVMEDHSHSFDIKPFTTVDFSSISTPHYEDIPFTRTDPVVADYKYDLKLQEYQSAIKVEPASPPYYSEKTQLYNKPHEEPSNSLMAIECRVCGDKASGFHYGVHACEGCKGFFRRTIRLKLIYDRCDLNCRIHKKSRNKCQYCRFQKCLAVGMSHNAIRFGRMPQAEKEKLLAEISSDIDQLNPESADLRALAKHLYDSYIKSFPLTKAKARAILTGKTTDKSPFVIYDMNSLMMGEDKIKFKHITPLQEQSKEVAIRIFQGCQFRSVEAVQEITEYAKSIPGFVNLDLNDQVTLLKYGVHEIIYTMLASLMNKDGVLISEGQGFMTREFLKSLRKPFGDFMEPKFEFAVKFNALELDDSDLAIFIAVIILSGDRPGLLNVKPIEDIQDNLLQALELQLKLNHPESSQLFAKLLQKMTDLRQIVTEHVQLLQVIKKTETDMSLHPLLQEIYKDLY

[3] = biological target: T3, Peroxisome proliferator-activated receptor alpha (Homo sapiens) (UniProt Q07869); assay: Transactivation of GAL4-fused human PPARalpha ligand binding domain expressed in HepG2 cells after 20 hrs by luciferase reporter gene assay relative to WY-14643; type: cell-based
T3 sequence (whole entry): T1 sequence (Q07869 whole entry)
Method in brief: as §1, with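 “ONPG. Efficacy as % of maximal fold induction by Wy-14,643 (α) or rosiglitazone (γ); experiments repeated at least twice.” for “ONPG.”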

[4] = biological target: T3, Peroxisome proliferator-activated receptor alpha (Homo sapiens); assay: Agonist activity at PPARalpha in human HepG2 cells assessed as upregulation of CPT1 mRNA expression at 1 uM after 24 hrs by RT-PCR analysis relative to control; type: cell-based
Method in brief: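 Serum-starved HepG2 cells (24 h depletion) exposed for 24 h to 1 μM ligand; untreated cells as control; Wy 14,643 (50 μM) reference. Total RNA from 1 × 10^6 cells, reverse transcribed, CAC or CPT1 transcript quantified by real-time PCR against human actin. Means ± SD of three duplicate independent experiments; one-way ANOVA, Bonferroni test versus control.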

[5] = biological target: T3, Peroxisome proliferator-activated receptor alpha (Homo sapiens); assay: Agonist activity at PPARalpha in human HepG2 cells assessed as upregulation of CAC mRNA expression at 1 uM after 24 hrs by RT-PCR analysis relative to control; type: cell-based
Method in brief: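 Total RNA from 1 × 10^6 cells, reverse transcribed, CAC or CPT1 transcript quantified by real-time PCR against human actin. Means ± SD of three duplicate independent experiments; one-way ANOVA, Bonferroni test versus control.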

[6] = biological target: T4, Peroxisome proliferator-activated receptor gamma (Homo sapiens) (UniProt P37231); assay: Binding affinity to PPARgamma-LBD site B (unknown origin) in presence of (S)-2-(biphenyl-4-yloxy)-3-phenylpropanoic acid at 470 uM after 3 hrs by isothermal titration calorimetry assay
T4 sequence (whole entry): T2 sequence (P37231 whole entry)
Method in brief: (§2)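 ITC at 25 °C on His-tagged PPARγ LBD dialysed into 20 mM Hepes pH 8.0, 1 mM TCEP; DMSO matched (<1%). […] Conditions: ligand 400 μM into 40 μM protein (5); reverse, 400 μM protein into 40 μM ligand (6); 600 μM ligand into 60 μM protein (7); protein 47 μM pre-equilibrated 3 h 1:1 with site-A ligand, titrated with 470 μM ligand (8); reverse titration (9).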

[7] = biological target: T4, Peroxisome proliferator-activated receptor gamma (Homo sapiens); assay: Binding affinity to PPARgamma-LBD site A and site B (unknown origin) at 40 uM after 3 hrs by isothermal titration calorimetry assay; method in brief: as §2
[8] = biological target: T4, Peroxisome proliferator-activated receptor gamma (Homo sapiens); assay: Binding affinity to PPARgamma-LBD site A (unknown origin) at 400 uM after 3 hrs by isothermal titration calorimetry assay; method in brief: as §2
[9] = biological target: T3, Peroxisome proliferator-activated receptor alpha (Homo sapiens); assay: Agonist activity at PPARalpha in human HepG2 cells assessed as upregulation of CAC protein expression at 1 uM after 48 hrs by Western blotting analysis relative to control
[10] = biological target: T3, Peroxisome proliferator-activated receptor alpha (Homo sapiens); assay: Agonist activity at PPARalpha in human HepG2 cells assessed as upregulation of CPT1 protein expression at 1 uM after 48 hrs by Western blotting analysis relative to control
[11] = biological target: T4, Peroxisome proliferator-activated receptor gamma (Homo sapiens); assay: Transactivation of GAL4-fused human PPARgamma ligand binding domain expressed in HepG2 cells up to 10 uM after 20 hrs by luciferase reporter gene assay; type: cell-based
Method in brief: as §1, with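 “ONPG. Efficacy as % of maximal fold induction by Wy-14,643 (α) or rosiglitazone (γ); experiments repeated at least twice.” for “ONPG.”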

[12] = biological target: T4, Peroxisome proliferator-activated receptor gamma (Homo sapiens); assay: Binding affinity to PPARgamma-LBD site B and site C (unknown origin) at 60 uM after 3 hrs by isothermal titration calorimetry assay; method in brief: as §2
[13] = biological target: T4, Peroxisome proliferator-activated receptor gamma (Homo sapiens); assay: Binding affinity to PPARgamma-LBD site B (unknown origin) at 600 uM after 3 hrs by isothermal titration calorimetry assay; method in brief: as §2

Row | EC50 [1] [nM] | EC50 [2] [nM] | Emax [3] [%] | SMILES | further results
1 | 100 | – | – | CC(C)c1ccccc1-c1ccc(OC(Cc2ccccc2)C(=O)O)cc1 (single isomer, unassigned; form 2) [listing 1 of 2 here] | –
2 | 2100 | 2040 | 50 | Cc1cc(OC(Cc2ccccc2)C(=O)O)cc(C)c1-c1ccccc1 (racemic) | –
3 | 22 | 1000 | 126 | O=C(O)[C@H](Cc1ccccc1)Oc1ccc(-c2ccccc2C(F)(F)F)cc1 | –
4 | 230 | 2540 | 123 | Cc1cccc(C)c1-c1ccc(O[C@@H](Cc2ccccc2)C(=O)O)cc1 | –
5 | – | – | 147 | CC(C)c1ccccc1-c1ccc(OC(Cc2ccccc2)C(=O)O)cc1 (single isomer, unassigned; form 1) [listing 1 of 2 here] | fold change (FC) [4]: 2.3; fold change (FC) [5]: 1.5; Ka [6]: 1.87 ×10⁵ /M; Ka [7]: 3.1 ×10⁵ /M; Ka [8]: 3.6 ×10⁵ /M; Activity [9]: Active; Activity [10]: Active
6 | – | – | – | Cc1cccc(Nc2cc(Cl)nc(SCC(=O)O)n2)c1C | Activity [11]: inactive
7 | 31 | 640 | 133 | Cc1ccccc1-c1ccc(O[C@@H](Cc2ccccc2)C(=O)O)cc1C | –
8 | 990 | 700 | 68 | Cc1cc(-c2ccccc2)ccc1O[C@@H](Cc1ccccc1)C(=O)O | –
9 | 80 | 700 | 120 | Cc1cc(O[C@@H](Cc2ccccc2)C(=O)O)ccc1-c1ccccc1 | –
10 | 220 | 460 | 69 | Cc1cccc(-c2ccc(OC(Cc3ccccc3)C(=O)O)cc2)c1 (racemic) | –
11 | 44 | 1400 | 132 | O=C(O)[C@H](Cc1ccccc1)Oc1ccc(-c2ccccc2-c2ccccc2)cc1 | –
12 | 12 | 1200 | 143 | CCc1ccccc1-c1ccc(O[C@@H](Cc2ccccc2)C(=O)O)cc1 | –
13 | – | – | 145 | CC(C)c1ccccc1-c1ccc(OC(Cc2ccccc2)C(=O)O)cc1 (single isomer, unassigned; form 2) [listing 2 of 2 here] | Activity [11]: Active; Ka [12]: 1.3 ×10⁵ /M; Ka [13]: 1.34 ×10⁵ /M
14 | 1130 | 3100 | 61 | Cc1cc(-c2ccccc2)cc(C)c1O[C@@H](Cc1ccccc1)C(=O)O | –
15 | 67 | 1360 | 155 | Cc1ccccc1-c1ccc(O[C@@H](Cc2ccccc2)C(=O)O)cc1 | –
16 | 280 | – | 73 | O=C(O)C(Cc1ccccc1)Oc1ccc(-c2ccccc2CCc2ccccc2)cc1 (racemic) | Activity [11]: Active
17 | 500 | – | 107 | CCCCCc1ccccc1-c1ccc(OC(Cc2ccccc2)C(=O)O)cc1 (racemic) | Activity [11]: Active
18 | 240 | – | 131 | CCCc1ccccc1-c1ccc(OC(Cc2ccccc2)C(=O)O)cc1 (racemic) | Activity [11]: Active
19 | 130 | 2300 | 124 | COc1ccccc1-c1ccc(O[C@@H](Cc2ccccc2)C(=O)O)cc1 | –
20 | – | – | – | CC(C)(Sc1ccc(CCN(CCCCC2CCCCC2)C(=O)NC2CCCCC2)cc1)C(=O)O | Activity [4]: Active
21 | 12 | 1000 | – | CC(C)c1ccccc1-c1ccc(OC(Cc2ccccc2)C(=O)O)cc1 (single isomer, unassigned; form 1) [listing 2 of 2 here] | –
22 | 120 | 690 | 68 | O=C(O)[C@H](Cc1ccccc1)Oc1ccc(-c2ccccc2F)cc1 | –
23 | 210 | 590 | 74 | Cc1ccc(-c2ccc(O[C@@H](Cc3ccccc3)C(=O)O)cc2)cc1 | –
24 | – | – | 116 | O=C(O)[C@H](Cc1ccccc1)Oc1ccc(-c2ccccc2)cc1 | –
